Source: PMC4706624 (International Journal for Parasitology: Drugs and Drug …, 2015)
Where “and” joins values, the source holds several entries; their conditions need not be identical. Equal values may be shown once. Entries after “also recorded” stand apart in the source; their conditions may differ.

Tests used:
PvENT1 [1] = biological target: T1, PvENT1 (Plasmodium vivax, UniProt A5K8B0); assay: Inhibition of [3H]uridine uptake into PvENT1-expressing yeast; assay type: cell-based; details: for fold lower IC50 of PvENT1 than PfENT1: PvENT1 vs PfENT1
T1 sequence (A5K8B0 1-416): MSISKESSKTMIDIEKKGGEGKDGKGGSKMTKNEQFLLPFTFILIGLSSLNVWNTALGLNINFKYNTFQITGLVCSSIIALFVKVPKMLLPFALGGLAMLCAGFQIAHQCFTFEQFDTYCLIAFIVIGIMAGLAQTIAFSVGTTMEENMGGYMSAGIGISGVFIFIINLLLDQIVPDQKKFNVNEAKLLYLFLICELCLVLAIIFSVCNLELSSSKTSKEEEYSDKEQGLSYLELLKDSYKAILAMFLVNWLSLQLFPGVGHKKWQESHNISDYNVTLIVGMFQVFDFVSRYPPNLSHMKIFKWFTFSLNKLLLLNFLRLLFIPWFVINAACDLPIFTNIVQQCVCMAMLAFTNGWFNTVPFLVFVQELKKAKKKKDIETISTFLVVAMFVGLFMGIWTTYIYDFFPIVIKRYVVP

PvENT1 [2] = biological target: T1, PvENT1; assay: Inhibition of [3H]adenosine uptake into PvENT1-expressing yeast; assay type: cell-based
hENT1 = details: ref Griffiths et al., 1997, Baldwin et al., 2004, cited from earlier work
PfENT1 = details: read-out: PfENT1 IC50; ref Riegelhaupt et al., 2010a; cited from earlier work
[3] = system: PvENT1-expressing purine auxotrophic yeast; assay: Growth of PvENT1-expressing purine auxotrophic yeast with a sole purine source; assay type: cell-based; details: Saccharomyces cerevisiae, read-out: growth EC50
Method in brief: (§1)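 Yeast strain was MATa his3Δ1 leu2Δ0 met15Δ0 ura3Δ0 fui1Δ::KanMX4 ade2Δ::hphNT1 carrying pCM189 (empty or PvENT1). Cells grown to mid-log in SDM-adenine were washed three times in water, diluted to 4 × 10^6 cells/mL, and added 1:1 to adenine or adenosine serially diluted in 2× purine-free SDM.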

[4] = system: empty vector (EV) purine auxotrophic yeast; assay: Growth of empty vector; assay type: cell-based, Saccharomyces cerevisiae
Method in brief: as §1

[5] = IC50 for inhibition of [^3H]Uridine by indicated purine, 250 nM [3H]uridine, 15 min, PvENT1-expressing yeast, mean ± SD
[6] = IC50 for inhibition of [^3H]substrate uptake by the indicated purine, WT, Table 4, WT PvENT1, radiolabel [3H]adenosine (#)
[7] = hENT1 inhibitors and toxic purine analogs, 50 nM [3H]adenosine, concentrations up to 20 mM, mean ± SD, n = 3
[8] = read-out: [^3H]Adenosine uptake inhibition IC50, hENT1 inhibitors and toxic purine analogs, 50 nM [3H]adenosine, concentrations up to 20 mM, mean ± SD, n = 3
[9] = IC50 for inhibition of [^3H]Adenosine by indicated pyrimidine, 50 nM [3H]adenosine, 15 min, PvENT1-expressing yeast, mean ± SD
[10] = [^3H]Adenosine uptake inhibition IC50, hENT1 inhibitors and toxic purine analogs, 50 nM [3H]adenosine, concentrations up to 20 mM, mean ± SD, n = 3

With O=c1[nH]c(=O)c2ncn([C@@H]3O[C@H](CO)[C@@H](O)[C@H]3O)c2[nH]1 [Xanthosine] the IC50 (PvENT1 [1]; [5]) was 4310 ± 2870 µM.
In the case of O=c1[nH]c(=O)c2[nH]cnc2[nH]1 [Xanthine], the IC50 (PvENT1 [1]; [5]) is reported as 2550 ± 189 µM.
OC[C@H]1O[C@@H](n2cnc3c(O)ncnc32)[C@H](O)[C@@H]1O [Inosine] gave an IC50 (PvENT1 [2]; [6]) of 5 ± 4 µM and an IC50 (PvENT1 [1]; [5]) of 3.8 ± 1.4 µM.
With O=[N+]([O-])c1ccc(CSc2ncnc3c2ncn3C2OC(CO)C(O)C2O)cc1 (stereo not drawn) [NBMPR, 4-nitrobenzylthioinosine] the “[^3H]Adenosine uptake inhibition IC50” value (PvENT1 [2]; [7]) was “did not inhibit; also recorded: not sensitive”, the “[^3H]Adenosine uptake inhibition IC50” value (PvENT1 [2]; hENT1 inhibitors and toxic purine analogs, 50 nM [3H]adenosine, concentrations up to 20 mM, mean ± SD, n = 3, listed as 4-nitrobenzylthioinosine (NBMPR)) was “no effect” and the IC50 (PvENT1 [2]; [8]) was over 20000 µM. For the same molecule, the “concentrations inhibiting hENT1” value (hENT1; in words) was “sub-nanomolar”.
With Nc1nc2c(ncn2[C@@H]2O[C@H](CO)[C@@H](O)[C@H]2O)c(=O)[nH]1 [Guanosine] the IC50 (PvENT1 [1]; [5]) was 14.9 ± 1.4 µM.
With O=c1[nH]cnc2nc[nH]c12 [Hypoxanthine] the IC50 (PvENT1 [2]; [6]) was 141 ± 24 µM, the IC50 (PvENT1 [1]; [5]) was 99 ± 30 µM and the “fold lower IC50 of PvENT1 than PfENT1” value (PvENT1 [1]) was 4–5 fold. The IC50 (PfENT1) was about 480 µM.
With Nc1ncnc2c1ccn2[C@@H]1O[C@H](CO)[C@@H](O)[C@H]1O [Tubercidin, tubercidin (7-deaza-adenosine)] the “[^3H]Adenosine uptake inhibition IC50” value (PvENT1 [2]; [7]) was “failed to inhibit” and the IC50 (PvENT1 [2]; [8]) was over 20000 µM.
With O=c1[nH]c(=O)n([C@@H]2O[C@H](CO)[C@@H](O)[C@H]2O)cc1F [5-Fluorouridine (5-FUrd), 5-Fluorouridine] the IC50 (PvENT1 [2]; [9]) was 1770 ± 302 µM and the IC50 (PvENT1 [2]; IC50 for inhibition of [^3H]adenosine uptake, 50 nM [3H]adenosine) was 1700 µM.
Nc1nc2nc[nH]c2c(=O)[nH]1 [Guanine] showed an IC50 (PvENT1 [1]; [5]) of 6340 ± 2950 µM.
For OCCN(CCO)c1nc(N2CCCCC2)c2nc(N(CCO)CCO)nc(N3CCCCC3)c2n1 [Dipyridamole, dipyridamole], the “PvENT1 IC50 relative to hENT1” value (PvENT1 [2]; PvENT1 vs human ENT1) is listed as 1000 fold, the IC50 (PvENT1 [2]; [10]) is listed as ~40 µM and 40 µM and the “concentration range inhibiting hENT1” value (hENT1) is listed as 5 to 20 nM.
In the case of Cc1c[nH]c(=O)[nH]c1=O [Thymine], the IC50 (PvENT1 [2]; [9]) is reported as 564 ± 145 µM.
With Sc1ncnc2nc[nH]c12 [6-mercaptopurine] the IC50 (PvENT1 [2]; [10]) was 160 µM and 158 µM.
With Nc1ncnc2[nH]cnc12 [Adenine] the IC50 (PvENT1 [1]; [5]) was 1430 ± 736 µM, the “IC50 of nucleobase relative to the corresponding nucleoside” value (PvENT1 [1]; PvENT1-expressing yeast) was “one order of magnitude higher” and the EC50 [3] was 27 ± 2 µM. For the same molecule, the EC50 ([4]; Saccharomyces cerevisiae, read-out: growth EC50) was 39 ± 2 µM.
Nc1nc2c(ncn2[C@H]2C[C@H](O)[C@@H](CO)O2)c(=O)[nH]1 [2-deoxyguanosine] gave an IC50 (PvENT1 [1]; read-out: IC50 for inhibition of [^3H]Uridine by indicated purine, 250 nM [3H]uridine, 15 min, PvENT1-expressing yeast, mean ± SD) of 20.5 ± 4.8 µM.
With Nc1ncnc2c1ncn2[C@@H]1O[C@H](CO)[C@@H](O)[C@H]1O [Adenosine] the IC50 (PvENT1 [1]; [5]) was 142 ± 34 µM, the IC50 (PvENT1 [1]; IC50 for inhibition of [^3H]substrate uptake by the indicated purine, WT, Table 4, WT PvENT1, radiolabel [3H]uridine) was 167 ± 52 µM and the “fold lower IC50 of PvENT1 than PfENT1” value (PvENT1 [1]) was 4–5 fold. For the same molecule, the EC50 [3] was 394 ± 85 µM, the IC50 (PfENT1) was about 650 µM and the “growth EC50” value ([4]; EV yeast, liquid media, sole purine source) was “failed to grow”.
In the case of Nc1cc[nH]c(=O)n1 [Cytosine], the IC50 (PvENT1 [2]; [9]) is reported as 6140 ± 1030 µM and the “effect on radiolabel uptake into PvENT1-expressing yeast (in words)” value (PvENT1 [2]; [3H]adenosine uptake for pyrimidines) is reported as “slight inhibition”.
In the case of O=c1ccn([C@@H]2O[C@H](CO)[C@@H](O)[C@H]2O)c(=O)[nH]1 [Uridine], the IC50 (PvENT1 [2]; [9]) is reported as 1730 ± 809 µM.
In the case of O=c1cc[nH]c(=O)[nH]1 [Uracil], the IC50 (PvENT1 [2]; [9]) is reported as 3390 ± 1170 µM.
With Cc1cn([C@H]2C[C@H](O)[C@@H](CO)O2)c(=O)[nH]c1=O [Thymidine] the IC50 (PvENT1 [2]; [9]) was 183 ± 53 µM.
